Publication PMC3081996 (Bioorganic & medicinal chemistry letters, 2010)
“Also recorded” adds a separate entry of the source.

Columns and labels:
Assay type in all cases: biochemical
human TG2 [1] = target: T1, human TG2 (Homo sapiens, UniProt P21980); assay: preliminary screening of isatins as TG2 inhibitors
T1 sequence (P21980 1-687): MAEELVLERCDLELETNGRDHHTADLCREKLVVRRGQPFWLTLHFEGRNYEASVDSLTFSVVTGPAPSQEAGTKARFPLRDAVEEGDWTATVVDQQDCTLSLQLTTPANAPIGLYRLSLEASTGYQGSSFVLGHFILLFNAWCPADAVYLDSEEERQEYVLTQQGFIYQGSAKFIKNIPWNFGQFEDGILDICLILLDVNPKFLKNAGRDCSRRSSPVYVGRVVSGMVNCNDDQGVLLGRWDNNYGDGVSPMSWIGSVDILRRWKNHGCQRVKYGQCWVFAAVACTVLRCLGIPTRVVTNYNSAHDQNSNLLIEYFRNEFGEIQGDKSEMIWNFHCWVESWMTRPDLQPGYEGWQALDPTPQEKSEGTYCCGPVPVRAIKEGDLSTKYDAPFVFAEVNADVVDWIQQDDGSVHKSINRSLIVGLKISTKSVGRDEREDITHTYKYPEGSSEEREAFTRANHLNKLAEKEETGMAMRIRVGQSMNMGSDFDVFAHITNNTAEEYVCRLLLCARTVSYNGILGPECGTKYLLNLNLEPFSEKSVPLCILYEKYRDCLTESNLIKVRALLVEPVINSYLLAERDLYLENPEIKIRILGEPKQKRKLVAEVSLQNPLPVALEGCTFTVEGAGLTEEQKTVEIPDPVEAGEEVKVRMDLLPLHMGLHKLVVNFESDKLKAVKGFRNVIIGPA
Procedure, shortened: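 Coupled GDH assay of TG2-catalysed deamidation of the substrate ZQG, with human TG2 at 0.5 µM. Inhibition by isatin-derived test compounds is read as IC50.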

human TG2 [2] = target: T1, human TG2; assay: GDH-coupled deamidation assay with Cbz-Gln-Gly; conditions: for GDH-coupled assay α (ratio Ki’/Ki): Table 4, [TG2] = 0.5 µM, mixed inhibition model
human TG2 [3] = target: T1, human TG2; assay: direct fluorometric assay; conditions: for partial inhibition activity (in words): fluorometric assay; for Fluorescent assay α (ratio Ki’/Ki): Table 4, [TG2] = 15 nM, mixed inhibition model; for binding character in mixed inhibition model (in words): compounds that did not exhibit partial inhibition
Procedure, shortened: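 Direct fluorometric assay following release of 7-hydroxycoumarin from an ester substrate by human TG2 at 15 nM. Ki and Ki' are fitted to a mixed inhibition model, with α = Ki'/Ki. A larger α means more competitive inhibition, α = 1 means simple non-competitive, and α < 1 means increasingly uncompetitive.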

TG2 inhibitory activity (in words) (human TG2 [2]; GDH-coupled assay) | GDH-coupled assay α (ratio Ki’/Ki) (human TG2 [2]) | Compound | further results
– | > 100 | CN1C(=O)/C(=C/C(=O)c2cccnc2)c2c(Cl)cccc21 [Compound 28] | –
– | 1.8 | O=C(/C=C1/C(=O)N(Cc2ccccc2)c2cccc(Cl)c21)c1cccnc1 [Compound 33] | Fluorescent assay α (ratio Ki’/Ki) (human TG2 [3]): 3.6; binding character in mixed inhibition model (in words) (human TG2 [3]): non-competitive binding character
– | > 100 | O=C1Nc2ccccc2/C1=C\C(=O)c1cccnc1 [Compound 40] | loss in potency relative to compound 16 (human TG2 [2]; GDH-coupled assay IC50): > 20 fold
sub-micromolar inhibitor | > 100 | O=C1Nc2cccc(Br)c2/C1=C\C(=O)c1cccnc1 [Compound 41] | Fluorescent assay α (ratio Ki’/Ki) (human TG2 [3]): 2.6; binding character in mixed inhibition model (in words) (human TG2 [3]): non-competitive binding character
– | > 100 | O=C1Nc2ccc(Br)cc2/C1=C\C(=O)c1cccnc1 [Compound 43] | Fluorescent assay α (ratio Ki’/Ki) (human TG2 [3]): 4.4; binding character in mixed inhibition model (in words) (human TG2 [3]): non-competitive binding character
nearly as potent as compound 16 | 0.86 | O=C1Nc2cc(Cl)ccc2/C1=C\C(=O)c1cccnc1 [Compound 46] | mode of inhibition (Lineweaver-Burk analysis) (human TG2 [2]; GDH-coupled assay): non-competitive, allosteric mode of action; also recorded: non-competitive inhibitory character
nearly as potent as compound 16 | – | O=C1Nc2cc(Br)ccc2/C1=C\C(=O)c1cccnc1 [Compound 47] | partial inhibition activity (in words) (human TG2 [3]): partial inhibition activity

The next lines start with the molecule.

Compound | TG2 inhibitory activity (in words) (human TG2 [2]; GDH-coupled assay) | GDH-coupled assay α (ratio Ki’/Ki) (human TG2 [2]) | further results
O=C1Nc2c(F)cc(F)cc2C1=O [5,7-difluoroisatin] | – | – | IC50 (human TG2 [1]): 65 to 450 µM
O=C1Nc2ccc(Br)cc2C1=O [5-bromo] | – | – | IC50 (human TG2 [1]): 65 to 450 µM
O=C1Nc2ccc(Cl)cc2C1=O [5-chloro] | – | – | IC50 (human TG2 [1]): 65 to 450 µM
O=C1Nc2ccc(I)cc2C1=O [5-iodo] | – | – | IC50 (human TG2 [1]): 65 to 450 µM
Cc1cc(C)c(CN2C(=O)C(=O)c3ccccc32)cc1CN1C(=O)C(=O)c2ccccc21 [Compound 4] | active | – | –
O=C1C(=O)N(CN2C(=O)C(=O)c3ccccc32)c2ccccc21 [Compound 6] | active | – | –
O=C1Nc2ccccc2/C1=C1/Nc2ccccc2C1=O [Compound 7, indirubin] | inactive | – | –
O=C1Nc2ccccc2/C1=C1\C(=O)Nc2ccccc21 [Compound 8, isoindigotin] | promising inhibitors | – | –
CC(=O)/C=C1/C(=O)Nc2ccccc21 [Compound 9] | promising inhibitors | – | –
CC(=O)/C=C1/C(=O)Nc2cccc(Cl)c21 [Compound 10] | – | > 100 | –
CC(=O)/C=C1/C(=O)Nc2ccc(Cl)cc21 [Compound 11] | – | > 100 | –
CC(=O)/C=C1/C(=O)Nc2cc(F)ccc21 [Compound 12] | – | > 100 | –
O=C1Nc2cccc(Cl)c2/C1=C\C(=O)c1cccnc1 [Compound 16] | – | > 100 | –
COc1ccncc1C(=O)/C=C1/C(=O)Nc2cccc(Cl)c21 [Compound 19] | – | – | partial inhibition activity (in words) (human TG2 [3]): partial inhibition activity
O=C1Nc2cccc(Cl)c2/C1=C\C(=O)c1ccccc1 [Compound 20] | – | > 100 | –
O=C1Nc2cccc(Cl)c2/C1=C\C(=O)c1ccc(Cl)cc1 [Compound 22] | – | – | partial inhibition activity (in words) (human TG2 [3]): partial inhibition activity
Nc1ccc(C(=O)/C=C2/C(=O)Nc3cccc(Cl)c32)cc1 [Compound 27] | – | – | partial inhibition activity (in words) (human TG2 [3]): partial inhibition activity
O=C1Nc2c(Cl)cccc2/C1=C\C(=O)c1cccnc1 [Compound 48] | – | – | partial inhibition activity (in words) (human TG2 [3]): partial inhibition activity
